Results published in ChEMBL document CHEMBL4834403, “Design and Synthesis of Novel Epigenetic Inhibitors Targeting Histone Deacetylases, DNA Methyltransferase 1, and Lysine Methyltransferase G9a with In Vivo Efficacy in Multiple Myeloma” (J Med Chem, 2021).
Activity calls are given as the source filed them. No cut-off for these calls is given here.

Experiments:
[1] = molecular target: T1, Protein deacetylase HDAC6 (Homo sapiens, UniProt Q9UBN7); experiment: Inhibition of full length human N-terminal GST-tagged HDAC6 using fluorogenic acetylated peptide as substrate incubated for 30 mins by fluorescence plate reader assay
T1 sequence (Q9UBN7 whole entry): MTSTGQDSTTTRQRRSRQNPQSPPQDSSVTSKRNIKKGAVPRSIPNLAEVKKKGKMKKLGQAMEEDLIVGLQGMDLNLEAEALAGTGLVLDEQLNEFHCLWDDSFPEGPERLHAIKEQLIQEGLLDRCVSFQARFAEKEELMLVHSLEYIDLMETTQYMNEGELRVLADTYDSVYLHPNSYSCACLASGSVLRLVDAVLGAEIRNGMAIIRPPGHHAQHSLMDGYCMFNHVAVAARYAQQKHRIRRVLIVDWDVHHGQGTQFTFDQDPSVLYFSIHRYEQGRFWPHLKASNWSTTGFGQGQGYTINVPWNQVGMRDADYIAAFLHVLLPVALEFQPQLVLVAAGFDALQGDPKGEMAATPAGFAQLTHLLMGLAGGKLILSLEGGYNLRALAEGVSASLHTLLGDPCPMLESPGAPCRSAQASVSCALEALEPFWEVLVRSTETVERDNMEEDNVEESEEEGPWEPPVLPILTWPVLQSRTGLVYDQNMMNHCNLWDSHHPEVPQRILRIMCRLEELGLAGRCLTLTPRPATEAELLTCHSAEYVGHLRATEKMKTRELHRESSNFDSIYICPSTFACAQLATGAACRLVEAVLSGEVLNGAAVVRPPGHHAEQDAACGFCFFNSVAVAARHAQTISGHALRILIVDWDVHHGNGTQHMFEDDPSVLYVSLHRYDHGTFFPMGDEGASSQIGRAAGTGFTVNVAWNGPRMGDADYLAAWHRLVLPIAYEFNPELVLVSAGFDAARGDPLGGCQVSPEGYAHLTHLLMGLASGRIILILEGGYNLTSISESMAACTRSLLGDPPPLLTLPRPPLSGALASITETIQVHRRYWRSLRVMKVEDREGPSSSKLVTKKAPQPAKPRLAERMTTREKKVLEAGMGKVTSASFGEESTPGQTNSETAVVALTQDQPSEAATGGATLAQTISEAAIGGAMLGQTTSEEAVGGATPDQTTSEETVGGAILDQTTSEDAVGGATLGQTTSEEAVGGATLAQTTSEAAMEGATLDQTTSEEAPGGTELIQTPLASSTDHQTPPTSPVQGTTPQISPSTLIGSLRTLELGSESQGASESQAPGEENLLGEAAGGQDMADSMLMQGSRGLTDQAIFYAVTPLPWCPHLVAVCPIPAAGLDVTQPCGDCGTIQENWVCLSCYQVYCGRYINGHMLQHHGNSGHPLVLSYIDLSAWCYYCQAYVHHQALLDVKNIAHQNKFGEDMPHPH

[2] = AUC (0 to 24 hrs) in BALB/c RAG2-/- gammaC-/- mouse at 10 mg/kg, ip measured up to 24 hrs by UPLC-triple quadrupole MS analysis; type: ADME, organism-based; parameters: route intraperitoneal, dose 10 mg/kg, time <=24; settings: in vivo
[3] = Kinetic solubility of the compound; type: physicochemical; settings: read-out: Kinetic_solubility
[4] = molecular target: T2, Histone-lysine N-methyltransferase EHMT2 (Homo sapiens) (UniProt Q96KQ7); experiment: Inhibition of G9A in human MM1.S cells assessed as decrease in H3K9Me2 levels up to 1000 nM after 48 hrs by Western blot analysis; type: cell-based; settings: dose nM <=1000, time 48.0 hrs
T2 sequence (whole entry): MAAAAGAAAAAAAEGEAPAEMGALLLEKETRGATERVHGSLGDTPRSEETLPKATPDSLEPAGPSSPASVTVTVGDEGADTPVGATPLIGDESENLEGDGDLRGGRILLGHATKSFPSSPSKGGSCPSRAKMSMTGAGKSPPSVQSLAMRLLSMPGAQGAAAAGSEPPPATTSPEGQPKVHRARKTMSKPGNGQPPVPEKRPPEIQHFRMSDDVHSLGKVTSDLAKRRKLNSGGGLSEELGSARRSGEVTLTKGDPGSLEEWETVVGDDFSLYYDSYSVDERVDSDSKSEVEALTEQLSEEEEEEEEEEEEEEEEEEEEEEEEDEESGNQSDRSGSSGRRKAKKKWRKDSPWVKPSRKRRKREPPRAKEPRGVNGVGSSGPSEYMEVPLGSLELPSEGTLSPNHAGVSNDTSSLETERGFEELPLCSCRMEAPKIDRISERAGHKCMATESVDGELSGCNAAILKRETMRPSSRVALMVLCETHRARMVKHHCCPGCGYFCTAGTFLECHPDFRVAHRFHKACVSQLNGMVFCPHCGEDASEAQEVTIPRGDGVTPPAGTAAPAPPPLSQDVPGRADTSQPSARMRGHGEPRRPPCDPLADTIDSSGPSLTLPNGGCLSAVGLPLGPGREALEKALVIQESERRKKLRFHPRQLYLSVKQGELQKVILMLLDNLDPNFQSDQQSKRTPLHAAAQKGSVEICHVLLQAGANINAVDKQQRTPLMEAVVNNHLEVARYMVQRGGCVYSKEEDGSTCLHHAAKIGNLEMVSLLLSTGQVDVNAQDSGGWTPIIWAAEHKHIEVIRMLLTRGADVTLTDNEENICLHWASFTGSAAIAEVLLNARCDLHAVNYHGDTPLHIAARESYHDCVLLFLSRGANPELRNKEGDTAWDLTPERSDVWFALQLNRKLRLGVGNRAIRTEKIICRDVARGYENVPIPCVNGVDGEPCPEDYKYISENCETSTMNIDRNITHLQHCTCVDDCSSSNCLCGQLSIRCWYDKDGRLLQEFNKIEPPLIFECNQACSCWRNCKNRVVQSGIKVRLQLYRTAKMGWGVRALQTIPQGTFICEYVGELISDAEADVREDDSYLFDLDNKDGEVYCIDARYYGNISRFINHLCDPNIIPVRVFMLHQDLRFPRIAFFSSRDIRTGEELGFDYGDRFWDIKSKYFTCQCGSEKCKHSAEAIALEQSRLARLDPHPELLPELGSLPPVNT
Procedure, shortened: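 MM1.S cells exposed 48 h across a concentration range. Global H3K9Ac and H3K9me2 read by Western blot; run in duplicate.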

## COc1cc2c(NCC3CCN(c4ncc(C(=O)NO)cn4)CC3)cc(-c3ccc(C)o3)nc2cc1OCCCN1CCCC1
[1]
  IC50: 152 nM

## COc1cc2nc(-c3ccc(C)o3)cc(NCC3CCN(c4ncc(C(=O)NO)cn4)CC3)c2cc1OC
[2]
  AUC(0-t): 0.591 µM·h
[3]
  solubility kinetic: < 0.987 µg/mL
[4]
  inhibition: inactive
